Experimental data published in ChEMBL document CHEMBL1138302, “Diaryl dihydropyrazole-3-carboxamides with significant in vivo antiobesity activity related to CB1 receptor antagonism: synthesis, biological evaluation, and molecular modeling in the homology model” (J Med Chem, 2007).

Experiments:
Rattus norvegicus = experiment: Inhibition of sucrose intake in Zucker fa/fa rat at 10 mg/kg, po after 4 hrs; type: functional; settings: 10 mg/kg
Summary of the method: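 Female Zucker fa/fa rats (10-12 weeks, 300-350 g) trained six consecutive days on 5% sucrose with food and water withdrawn; day 7 randomized (n=6), dosed orally 10 mg/kg in 0.5% carboxymethylcellulose (2 mL/kg), exposed to sucrose 1 h later for 4 h. Consumption measured; % inhibition vs vehicle control; one-way ANOVA with Dunnett's test.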

Mus musculus [1] = experiment: Effect on locomotor activity in Swiss albino mouse tetrad model assessed as number of squares crossed in 5 mins at 1 mg/kg po after 35 mins in presence of 1 mg/kg cannabinoid agonist WIN-55212-2 relative to control; type: functional
Summary of the method: (§1)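 Female Swiss albino mice (10-12 weeks, 25-30 g), n=6, dosed orally in 0.5% carboxymethylcellulose (10 mL/kg); 1 h later WIN-55212-2 1 mg/kg iv in 0.01% Tween 80/5% DMSO saline. From 30 min on: rectal temperature before and after treatment; hot plate 55 °C, %MPE, 30 s cutoff; ring-test immobility over 5 min; open-field squares crossed in 5 min at 35 min. Compared with WIN-treated controls.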

Mus musculus [2] = experiment: Analgesic activity in Swiss albino mouse tetrad model at 30 mg/kg po by hot plate test in presence of 1 mg/kg cannabinoid agonist WIN-55212-2 relative to control; type: functional; summary of the method: as §1
Cannabinoid receptor 1 = Cannabinoid receptor 1 (Homo sapiens, UniProt P21554); experiment: biochemical; type: cell-based, HEK293
Cannabinoid receptor 1, sequence (P21554 whole entry): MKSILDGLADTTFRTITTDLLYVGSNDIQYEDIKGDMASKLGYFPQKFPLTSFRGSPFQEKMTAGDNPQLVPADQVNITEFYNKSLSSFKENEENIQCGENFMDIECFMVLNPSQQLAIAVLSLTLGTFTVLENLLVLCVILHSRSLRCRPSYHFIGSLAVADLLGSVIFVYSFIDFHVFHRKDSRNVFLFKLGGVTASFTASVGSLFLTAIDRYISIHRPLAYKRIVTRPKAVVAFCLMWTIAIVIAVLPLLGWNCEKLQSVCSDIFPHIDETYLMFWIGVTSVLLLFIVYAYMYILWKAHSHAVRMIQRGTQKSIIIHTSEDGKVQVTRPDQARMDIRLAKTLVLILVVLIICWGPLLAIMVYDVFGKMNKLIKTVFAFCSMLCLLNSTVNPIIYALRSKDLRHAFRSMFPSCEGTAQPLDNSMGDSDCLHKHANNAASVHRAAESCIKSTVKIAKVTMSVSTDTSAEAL

Mus musculus [3] = experiment: Effect on change in body temperature in Swiss albino mouse tetrad model at 3 mg/kg po in presence of 1 mg/kg cannabinoid agonist WIN-55212-2 relative to control; type: functional; summary of the method: as §1
Cannabinoid receptor 2 = Cannabinoid receptor 2 (Homo sapiens, UniProt P34972); experiment: Displacement of [3H]WIN-552122 from human recombinant CB2 receptor expressed in CHOK1 cells; type: cell-based, CHO-K1
Cannabinoid receptor 2, sequence (P34972 whole entry): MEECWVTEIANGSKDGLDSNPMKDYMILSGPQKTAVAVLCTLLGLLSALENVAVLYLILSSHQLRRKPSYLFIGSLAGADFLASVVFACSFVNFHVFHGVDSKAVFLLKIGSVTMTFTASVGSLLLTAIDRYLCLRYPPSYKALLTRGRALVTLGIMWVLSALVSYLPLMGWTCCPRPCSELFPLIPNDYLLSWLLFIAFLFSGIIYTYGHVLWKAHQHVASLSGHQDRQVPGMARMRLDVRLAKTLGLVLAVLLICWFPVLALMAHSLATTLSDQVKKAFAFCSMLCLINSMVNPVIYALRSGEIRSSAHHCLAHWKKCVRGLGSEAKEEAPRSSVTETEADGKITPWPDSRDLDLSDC

Mus musculus [4] = experiment: Effect on change in body temperature in Swiss albino mouse tetrad model at 30 mg/kg po in presence of 1 mg/kg cannabinoid agonist WIN-55212-2 relative to control; type: functional; summary of the method: as §1
Mus musculus [5] = experiment: Effect on catalepsy in Swiss albino mouse tetrad model assessed as immobility for 5 mins at 1 mg/kg po after 30 mins by ring test in presence of 1 mg/kg cannabinoid agonist WIN-55212-2 relative to control; type: functional; summary of the method: as §1
Mus musculus [6] = experiment: Effect on catalepsy in Swiss albino mouse tetrad model assessed as immobility for 5 mins at 30 mg/kg po after 30 mins by ring test in presence of 1 mg/kg cannabinoid agonist WIN-55212-2 relative to control; type: functional; summary of the method: as §1
Mus musculus [7] = experiment: Analgesic activity in Swiss albino mouse tetrad model at 10 mg/kg po by hot plate test in presence of 1 mg/kg cannabinoid agonist WIN-55212-2 relative to control; type: functional; summary of the method: as §1
Mus musculus [8] = experiment: Effect on locomotor activity in Swiss albino mouse tetrad model assessed as number of squares crossed in 5 mins at 30 mg/kg po after 35 mins in presence of 1 mg/kg cannabinoid agonist WIN-55212-2 relative to control; type: functional; summary of the method: as §1
Mus musculus [9] = experiment: Effect on locomotor activity in Swiss albino mouse tetrad model assessed as number of squares crossed in 5 mins at 3 mg/kg po after 35 mins in presence of 1 mg/kg cannabinoid agonist WIN-55212-2 relative to control; type: functional; summary of the method: as §1
Mus musculus [10] = experiment: Analgesic activity in Swiss albino mouse tetrad model at 1 mg/kg po by hot plate test in presence of 1 mg/kg cannabinoid agonist WIN-55212-2 relative to control; type: functional; summary of the method: as §1
[11] = Tmax in fasted Zucker fa/fa rat at 30 mg/kg, po; type: ADME, organism-based; parameters: dose 30 mg/kg, route oral; settings: in vivo
Summary of the method: (§2)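 Overnight-fasted female obese Zucker fa/fa rats (n=6), single 30 mg/kg oral dose as suspension in 0.5% carboxymethylcellulose sodium in water. Retro-orbital serial bleeds at 10, 20, 40 min and 1, 2, 4, 6, 8, 24, 48 h; plasma extracted liquid-liquid and quantified by LC-MS against spiked-matrix calibration with internal standard. Noncompartmental parameters computed.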

Mus musculus [12] = experiment: Effect on catalepsy in Swiss albino mouse tetrad model assessed as immobility for 5 mins at 10 mg/kg po after 30 mins by ring test in presence of 1 mg/kg cannabinoid agonist WIN-55212-2 relative to control; type: functional; summary of the method: as §1
[13] = Half life in fasted Zucker fa/fa rat at 30 mg/kg, po; type: ADME, organism-based; parameters: dose 30 mg/kg, route oral; settings: in vivo; summary of the method: as §2
Mus musculus [14] = experiment: Effect on change in body temperature in Swiss albino mouse tetrad model at 1 mg/kg po in presence of 1 mg/kg cannabinoid agonist WIN-55212-2 relative to control; type: functional; summary of the method: as §1
[15] = AUC (0 to infinity) in fasted Zucker fa/fa rat at 30 mg/kg, po; type: ADME, organism-based; parameters: time infinity, dose 30 mg/kg, route oral; settings: plasma; summary of the method: as §2
Mus musculus [16] = experiment: Effect on catalepsy in Swiss albino mouse tetrad model assessed as immobility for 5 mins at 3 mg/kg po after 30 mins by ring test in presence of 1 mg/kg cannabinoid agonist WIN-55212-2 relative to control; type: functional; summary of the method: as §1
Mus musculus [17] = experiment: Effect on change in body temperature in Swiss albino mouse tetrad model at 10 mg/kg po in presence of 1 mg/kg cannabinoid agonist WIN-55212-2 relative to control; type: functional; summary of the method: as §1
Mus musculus [18] = experiment: Effect on locomotor activity in Swiss albino mouse tetrad model assessed as number of squares crossed in 5 mins at 10 mg/kg po after 35 mins in presence of 1 mg/kg cannabinoid agonist WIN-55212-2 relative to control; type: functional; summary of the method: as §1
Mus musculus [19] = experiment: Analgesic activity in Swiss albino mouse tetrad model at 3 mg/kg po by hot plate test in presence of 1 mg/kg cannabinoid agonist WIN-55212-2 relative to control; type: functional; summary of the method: as §1
[20] = Cmax in fasted Zucker fa/fa rat at 30 mg/kg, po; type: ADME, organism-based; parameters: dose 30 mg/kg, route oral; settings: in vivo; summary of the method: as §2
[21] = Drug concentration in fasted Zucker fa/fa rat plasma at 30 mg/kg, po after 3 hrs; type: ADME, organism-based; parameters: dose 30 mg/kg, route oral
Summary of the method: (§3)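 Female obese Zucker fa/fa rats (n=6), fasted, single oral 30 mg/kg in 0.5% carboxymethylcellulose; blood, brain and white adipose tissue taken at 3 h. Tissues saline-washed and homogenized in Tris buffer pH 7.4; plasma and homogenates liquid-liquid extracted and assayed by LC-MS (cyano column, ammonium acetate/TFA–acetonitrile 30:70). Values mean ± SEM.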

[22] = Drug concentration in fasted Zucker fa/fa rat white adipose tissue at 30 mg/kg, po after 3 hrs; type: ADME, organism-based; parameters: dose 30 mg/kg, route oral; settings: read-out: Drug uptake; summary of the method: as §3
[23] = Drug concentration in fasted Zucker fa/fa rat brain at 30 mg/kg, po after 3 hrs; type: ADME, organism-based; parameters: dose 30 mg/kg, route oral; settings: read-out: Drug uptake; summary of the method: as §3

Compound: O=C(NN1CCOCC1)C1=NN(c2ccc(Cl)cc2Cl)C(c2ccc(Cl)cc2)C1.O=S(=O)(O)O (single isomer, unassigned; 30)
- Inhibition (Rattus norvegicus): 58.6%
- Activity (Mus musculus [1]): 0.4
- MPE (Mus musculus [2]): 11.5%
- Ki (Cannabinoid receptor 1): 0.15 µM
- Activity (Mus musculus [3]): -2.1 °C
- Ki (Cannabinoid receptor 2): 24.5 µM
- Activity (Mus musculus [4]): 0.15 °C
- Activity (Mus musculus [5]): 85.2%
- Activity (Mus musculus [6]): 18.23%
- MPE (Mus musculus [7]): -0.15%
- Activity (Mus musculus [8]): 25
- Activity (Mus musculus [9]): 3
- MPE (Mus musculus [10]): 24%
- Tmax [11]: 3.7 h
- Activity (Mus musculus [12]): 14.2%
- half-life [13]: 17.6 h
- Activity (Mus musculus [14]): -4.24 °C
- AUC(0-inf) [15]: 10000 ng·h/mL
- Activity (Mus musculus [16]): 33.75%
- Activity (Mus musculus [17]): -0.15 °C
- Activity (Mus musculus [18]): 13.25
- MPE (Mus musculus [19]): 12%
- Cmax [20]: 510 ng/mL
- concentration at 3 h [21]: 1400 ng/mL
- concentration at 3 h [22]: 6310 ng/g
- concentration at 3 h [23]: 4860 ng/g
